Most compounds without a hit are left out; they make up all but 4.2% or so of the library.
PfM18AAP inh-1 – PfM18AAP enzyme inhibition; inhibition, % at 7.35 µM; 1.2% of 290,000 active; recombinant PfM18AAP, H-Glu-NHMec fluorogenic cleavage; AID 1822;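 active = inhibition above the campaign mean inhibition over all tested compounds plus 3 SD, cut at about 28% in these data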;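 note: 0% = plate median of test compound wells and 100% = 2 mM ZnCl2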
CTSL1 counter-1 – counter-screen for PFM18AAP inhibitors: inhibitors of F. hepatica cathepsin L1; recombinant F. hepatica cathepsin L1, Z-Leu-Arg-MCA fluorescence; inhibition, % at 5.96 µM; 0.49% of 300,000 active; AID 1906;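 active = inhibition above the mean of all tested compounds plus 3 SD, set per screening campaign, cut at about 17% in these data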;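 note: 0% = plate median of test compound wells and 100% = 1 µM Z-Phe-Ala-diazomethylketone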
AHR act – human AHR activation; AHR-responsive luciferase reporter cells, luminescence; P35869; AID 2796; activation, % at 5 µM; 2.5% of 320,000 active; in the data active = activation above about 47%;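 note: 0% = vehicle wells and 100% = reference agonist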
Target sequence (P35869 whole entry, looked up): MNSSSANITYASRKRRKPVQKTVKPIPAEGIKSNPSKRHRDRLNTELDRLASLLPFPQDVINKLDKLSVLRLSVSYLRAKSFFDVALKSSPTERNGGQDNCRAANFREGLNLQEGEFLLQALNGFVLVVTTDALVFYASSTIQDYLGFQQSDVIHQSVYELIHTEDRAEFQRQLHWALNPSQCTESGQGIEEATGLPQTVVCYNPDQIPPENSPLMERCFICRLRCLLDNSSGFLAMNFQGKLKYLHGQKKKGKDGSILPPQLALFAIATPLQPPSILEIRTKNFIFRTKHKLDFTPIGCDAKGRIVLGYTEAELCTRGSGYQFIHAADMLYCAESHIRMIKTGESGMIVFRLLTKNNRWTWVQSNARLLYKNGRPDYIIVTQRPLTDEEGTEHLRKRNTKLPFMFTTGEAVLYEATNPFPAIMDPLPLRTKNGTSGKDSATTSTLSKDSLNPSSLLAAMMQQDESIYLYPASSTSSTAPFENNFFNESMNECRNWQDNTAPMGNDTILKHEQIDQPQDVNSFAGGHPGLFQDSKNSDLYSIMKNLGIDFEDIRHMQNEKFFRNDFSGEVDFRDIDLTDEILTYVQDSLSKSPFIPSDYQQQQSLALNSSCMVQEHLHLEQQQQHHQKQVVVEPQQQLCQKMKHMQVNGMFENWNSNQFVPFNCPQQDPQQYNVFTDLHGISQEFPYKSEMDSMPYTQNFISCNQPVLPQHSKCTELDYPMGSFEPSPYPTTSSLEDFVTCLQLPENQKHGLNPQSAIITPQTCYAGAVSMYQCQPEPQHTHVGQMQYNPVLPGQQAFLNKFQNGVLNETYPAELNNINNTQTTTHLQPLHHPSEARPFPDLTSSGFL
HDAC3 inh – human HDAC3 inhibition; O15379; recombinant HDAC3, fluorogenic peptide/trypsin coupled, fluorescence; inhibition, % at 8.3 µM; 0.15% of 320,000 active; in the data active = inhibition above about 26%, passing the limit was not always enough; inconclusive = no clear call, values can overlap the other calls
SENP1 inh – inhibitors of human SENP1 SUMO protease catalytic domain; Q9P0U3; recombinant SENP1 catalytic domain, CyPet-SUMO1-YPet FRET cleavage; inhibition, % at 10 µM; 0.21% of 360,000 active;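 active = inhibition at least 30% at 10 µM, raw YFP signal under a set limit, fluorescence ratio 0.5 to 1.5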;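 note: 0% = enzyme with DMSO and 100% = no enzyme wells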
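Assay system: hSENP1 catalytic domain, recombinant. Amount: SENP1 enzyme, 20 pM final. Schedule: 50 min reaction, RT, dark. Technique: FRET, CFP and YFP emission. Control set: no-enzyme wells low, DMSO-plus-enzyme wells high control.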
FXN GAA850 act – increases GAA850 frataxin promoter reporter activity; activation, % at 6 µM; AID 540364; HEK293 lucGAA850 FXN promoter luciferase reporter, 24 h; percent of 10 µM SAHA response; 0.56% of 360,000 active;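 active = activation above the average of all compounds screened plus 3 SD, cutoff fixed separately per campaign, cut at about 7.5% in these data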;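 note: 0% = DMSO wells and 100% = 10 µM SAHA wells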
PfM18AAP inh-2 – PfM18AAP inhibition, confirmation; AID 2170; shares compounds with PfM18AAP inh-1; 28% of 2,400 active; inhibition, % at 7.35 µM; recombinant PfM18AAP, H-Glu-NHMec fluorogenic cleavage;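 active = mean inhibition over replicate wells above the hit cutoff set for the earlier primary screen, cut at about 29% in these data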;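 note: 0% = median of test compound wells and 100% = 2 mM ZnCl2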
CTSL1 counter-2 – counter-screen for PFM18AAP inhibitors: confirmation of human cathepsin L inhibitors | shares compounds with PfM18AAP inh-1 | purified cathepsin L1, Z-Leu-Arg-MCA fluorescence | inhibition, % at 5.96 µM | 2,400 tested, under 10 active | AID 2178;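 active = average inhibition across replicates above the hit cutoff set in the earlier primary screen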;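 note: 0% = median of test compound wells and 100% = Z-Phe-Ala-diazomethylketone 1 µM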
An asterisk follows results filed as active; ? = inconclusive; / = no result given.

SMILES	PfM18AAP inh-1	CTSL1 counter-1	AHR act	HDAC3 inh	SENP1 inh	FXN GAA850 act	PfM18AAP inh-2	CTSL1 counter-2
CC(=O)N1CCC(=NNc2ncc(C(F)(F)F)cc2Cl)CC1	33*	-2	18	-11	1	0	-3	5
NNc1nc(-c2ccccc2)cc(-c2ccccc2O)n1	4	-5	13	7	3	-1	/	/
CCCCN(C)C(=O)c1ccc(Nc2nc(C(N)COCc3ccccc3)cs2)nc1 (centres undefined)	/	/	/	/	-72	0	/	/
Cc1ccc(-c2nnn(CCC(=O)N3CCCCC3C)n2)cc1 (centres undefined)	-2	-5	3	5	2	3	/	/
O=C(O)C1CCN(C(=O)CCN2C(=O)S/C(=C\c3ccccc3)C2=O)CC1	37*	0	0	1	1	-1	-45	8
O=C(Nc1ccccn1)c1ccc(C(=O)Nc2ccccn2)cc1	5	2	2	5	-1	0	/	/
CC1c2ccccc2N(S(=O)(=O)c2ccccc2)C1C (centres undefined)	/	/	/	/	1	0	/	/
Cn1c(=O)[nH]c(=O)c2c1nc(SCCN1CCCCC1)n2CCCc1ccccc1	55*	-3	-1	13	0	1	7	-1
O=C1C(Cl)=C(N2CCCCCC2)C(=O)N1c1ccc(Cl)cc1	8	11	0	6	25	3	/	/
COC(=O)c1cccc(NC(=O)c2cccc(-n3cnnn3)c2)c1	/	/	/	/	-1	-1	/	/
C=CCn1c(=N)n(CC(=O)OC)c2ccccc21	-5	2	4	-7	1	-1	/	/
O=C(/C=C/c1ccccc1)Nn1cnnc1	80*	-1	-4	5	2	1	70*	1
CCOC(=O)[C@]12CCCC=C1N(Cc1cccc3ccccc13)C(=O)[C@H](CC(=O)N1CCN(C(=O)C3CC3)CC1)C2	/	/	/	/	0	/	/	/
Cc1cc(O)c(C(=O)/C=C/c2cccc([N+](=O)[O-])c2)c(=O)o1	9	-2	11	-6	-3	1	/	/
COC(=O)C(N)Cc1ccc(O)c(O)c1 (centres undefined)	84*	-3	3	4	-1	1	53*	-1
CCCCn1c(SCC(=O)c2ccc(O)c(O)c2)nc2ccsc2c1=O	37*	-1	6	6	0	0	28	4
O=C(O)c1ccc2c(c1)C(=O)/C(=C\c1ccco1)C2=O	42*	7	3	5	31*	-1	40*	-6
O=C(Nc1nc2ccc(Cl)cc2s1)c1ccco1	0	2	10	-5	0	0	/	/
O=C(Nn1cnnc1)c1cc2cc(Br)ccc2oc1=O	34*	2	-1	3	-1	3	25	3
CCC(=O)Nc1ccc(OC)cc1OC	-2	3	12	-5	0	0	/	/
COc1ccc(S(=O)(=O)Nc2cc(SCC(=O)O)c(O)c3ccccc23)cc1	33*	-2	66*	4	0	3	0	-2
COc1ccc(C(=O)n2cnc(N)n2)cc1	34*	-1	2	71*	5	2	54*	-1
CNC(=O)c1c(NC(=O)c2ccc(S(=O)(=O)N3CC(C)OC(C)C3)cc2)sc2c1CCN(C(C)C)C2 (centres undefined)	-7	5	36	8	-27	2	/	/
COc1cc(CN2CCCCCC2)c([N+](=O)[O-])cc1OC	33*	-4	3	7	0	0	-30	-7
O=C(/C=C/c1c(Cl)nc2ccccn12)N1CCN(c2ccccc2F)CC1	7	4	-1	-3	1	0	/	/
SMILES	PfM18AAP inh-1	CTSL1 counter-1	AHR act	HDAC3 inh	SENP1 inh	FXN GAA850 act	PfM18AAP inh-2	CTSL1 counter-2
N=c1c(S(=O)(=O)c2ccccc2)cc2c(=O)n3ccccc3nc2n1CCCN1CCOCC1	34*	-4	4	-32	-39	2	-30	-4
CC(C)c1ccc(CN2CCC(n3nccc3NC(=O)C3CCCC3)CC2)cc1	/	/	/	/	2	-1	/	/
O=c1cc(-c2ccccc2)c2cc(Cl)ccc2[nH]1	7	-8	2	-14	2	-1	/	/
COc1cc([N+](=O)[O-])ccc1-c1ccc(/C=N/NC(N)=O)o1	44*	0	-6	0	-36	2	-37	1
CCCSc1nc(-c2ccccc2)cc(C(F)(F)F)c1C#N	4	-3	21	7	1	1	/	/
CC1(C)OC(C)(C)/C(=C/Nc2ccc(O)cc2)C1=O	43*	5	4	0	-10	-1	-51	4
CCOC(=O)C1CCCN(C(=O)Cn2sc3nc(C)cc(C)c3c2=O)C1 (centres undefined)	59*	-3	-2	5	0	-1	24	-4
CCC(=O)c1ccc(OCC(=O)Nc2nn3cnnc3s2)cc1	66*	-4	5	2	-3	0	40*	-3
CCOc1ccc(CN(C)C(=O)c2ccc3ccccc3n2)cc1	2	-2	8	-4	0	0	/	/
Cc1ccc(S(=O)(=O)c2cc3c(=O)n4ccccc4nc3n(CCCN3CCOCC3)c2=N)cc1C	27	5	-1	-37	-23	0	/	/
O=C(NCc1ccccc1)C(c1cccs1)N(C(=O)c1csnn1)C1CC1 (centres undefined)	3	-8	4	4	0	2	/	/
O=C(/C=C/c1ccccc1O)c1ccccc1	/	/	/	/	2	1	/	/
Cc1cc(=O)n2nc(N3CCCC(C(=O)Nc4cccc(C)c4C)C3)sc2n1 (centres undefined)	/	/	/	/	0	0	/	/
CC(=O)Oc1ccc(/C=c2\sc3ncnn3c2=O)cc1	35*	-3	-1	2	0	1	-11	-7
O=C(c1ccccc1)c1c[nH]c(C(=O)NNc2cccc(Cl)n2)c1	52*	-5	-4	3	0	2	31*	-1
CC(C)c1ccc(Nc2ccc(C(=O)O)cc2[N+](=O)[O-])cc1	-5	-6	3	-2	4	0	/	/
CCN1CCC2(CC1)C(C#N)=C(N)Oc1c2sc2nc(C)cc(C)c12	33*	3	63*	0	-19	1	-46	-1
Nc1ccccc1N=Nc1ccccc1N	41*	2	26	3	13	2	6	2
